Experimental data from different studies.
Lines come from different studies, so protocols differ.
Cell line: MCF7
Effect on: cell growth or viability

`N.N.O=C([O-])C1(C(=O)[O-])CCC1.[Pt+2]` gave an IC50 of greater than 100 µM (MTT; 96 h).
The IC50 of `O=C(Oc1ccc(I)cc1)[c-]1cccc1.[Fe+2].c1cc[cH-]c1` is reported as 256 µM (MTT; 72 h).
`C[C@]12C[C@@H](O)[C@H]3[C@@H](CC[C@]4(O)C[C@@H](O)C[C@@H](O)[C@]34CO)[C@@]1(O)CC[C@@H]2c1cn(Cc2ccccc2)nn1` gave an IC50 of greater than 100 µM (resazurin; 72 h).
With `CO[C@]1([C@@H]2CSC(=O)N2Cc2ccccc2)C[C@H]2C[C@@H](CC[C@H](C)/C=C\C=C\CC/C(C)=C\C(=O)O2)O1` the IC50 was 0.78 µM (MTT; 72 h).
For `COc1ccc(/C=C\c2cc(OC)c(OC)c(OC)c2)cc1`, the IC50 was 0.0048 µM (SRB; 48 h).
For `COC1(C2CSC(=O)N2)CC2CC(CCC(C)C=CC=CCCC(C)=CC(=O)O2)O1` (centres unmarked), the IC50 was 10.2 µM (MTT; 72 h).
With `N.N.[Cl][Pt][Cl]` the IC50 was 14.2 µM (MTT; 48 h).
`CCN1C(=O)SC[C@H]1[C@@]1(O)C[C@H]2C[C@@H](CC[C@H](C)/C=C\C=C\CC/C(C)=C\C(=O)O2)O1` gave an IC50 of 0.95 µM (MTT; 72 h).
With `COc1c2ccoc2cc2oc(=O)ccc12` the IC50 was 34.5 µM (WST-1; 48 h).
`COc1c2c(cc3c1OCO3)[C@]13C=C[C@H](OC)C[C@@H]1[N@](C2)C[C@H]3OC(=O)c1ccc2ccccc2c1` has an IC50 of greater than 10 µM (WST-1).
`COc1cc2c3c(n(CCCN4CCOCC4)c(=O)c2cc1OC)-c1cc2c(cc1C3=O)OCO2` has an IC50 of 0.288 µg/mL (72 h).
`c1ccc2c(c1)CCc1c-2[nH]c2ccccc12` gave an IC50 of greater than 75 µM (MTT; 72 h).
The IC50 of `CO[C@]1([C@@H]2CSC(=O)N2C(=O)c2ccccc2)C[C@H]2C[C@@H](CC[C@H](C)/C=C\C=C\CC/C(C)=C\C(=O)O2)O1` is reported as 0.55 µM (MTT; 72 h).
The IC50 of `N.N.[Cl][Pt][Cl]` is reported as 10 µM (MTT).
`COC(C(=O)N1C(=O)SCC1C1(OC)CC2CC(CCC(C)C=CC=CCCC(C)=CC(=O)O2)O1)c1ccccc1` (centres unmarked) gave an IC50 of 15.4 µM (MTT; 72 h).
`O=C(Oc1ccc(Cl)cc1)[c-]1cccc1.[Fe+2].c1cc[cH-]c1` has an IC50 of 33 µM (MTT; 72 h).
`CCC1(c2ccc(N)cc2)CCC(=O)NC1=O` (centres unmarked) gave an IC50 of greater than 50 µM (CCK-8; 48 h).
`N.N.[Cl][Pt][Cl]` has an IC50 of 9.6 µM (SRB; 48 h).
`CO[C@]1([C@@H]2CSC(=O)N2C)C[C@H]2C[C@@H](CC[C@H](C)/C=C\C=C\CC/C(C)=C\C(=O)O2)O1` gave an IC50 of 13.1 µM (MTT; 72 h).
For `O=C(O)CCCc1ccc(N(CCCl)CCCl)cc1`, the IC50 was 38.5 µM (CCK-8; 48 h).
